Assay outcomes from PubChem.
Myeloid diff 2 – compounds promoting myeloid differentiation | ER-HoxA9 myeloid progenitors, lysozyme-GFP differentiation, flow cytometry | calls only at 10 µM | 360,000 compounds, 1% hits;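 active = normalized GFP-positive differentiation at or above the plate's own cutoff, the solvent-only control mean plus 3 SD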;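 also: cells exposed to compound for four days before flow analysis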
TPT1 inhibitor – C. albicans TPT1 enzyme inhibition; 300,000 compounds, 0.81% hits; recombinant caTPT1, FP RNA substrate dephosphorylation; inhibition, % at 5 µM;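 active = inhibition above the mean of all tested compounds plus 3 SD, set per screening campaign, cut at about 24% in these data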
HNF4A DNA FP – change in binding of human HNF4 alpha to DNA; HNF4a-FITC DNA binding, fluorescence polarization, 1 h; activity change, % at 10 µM; 360,000 compounds, 0.3% hits; AID 1224865; in the data active = activity change above about 30%, passing the limit was not always enough
CSN deneddyl inh – CSN deneddylation inhibition; inhibition, % at 12.5 µM; Q92905; 360,000 compounds, 0.38% hits; Purified CSN, SCF-Nedd8-OG deneddylation, fluorescence polarization; AID 651999;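 active = pattern-corrected inhibition above about 35%, with an unprinted fluorescence ratio check between 0.5 and 1.5, limit read from the data, passing the limit was not always enough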
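assay system = purified human Csn5 enzyme expressed in HEK293T cells | amount = 0.24 nM enzyme | buffer or medium = Tris/NaCl/DTT buffer, pH 7.5 | reagent = 10 nM SCFSkp2-Nedd8OG | compound = one concentration, 12.5 µM, 0.25% DMSO | times = 90 min reaction at room temperature | signal = FP | read-out basis = % inhibition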
Rpn11 inh – Rpn11 (human) deubiquitinase inhibition; O00487; 360,000 compounds, 0.59% hits; inhibition, % at 20 µM; human 26S proteasome, Ub4-pepOG fluorescence polarization; 20S core pre-blocked with epoxomicin; AID 588493;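 active = inhibition at 20 µM, scaled to each plate's controls, above about 33%, limit read from the data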
Rpn11 inh conf – Rpn11 inhibition confirmation, single concentration. shares compounds with Rpn11 inh. purified human 26S proteasome, Ub4-pepOG fluorescence polarization; proteasome pretreated with epoxomicin. inhibition, % at 20 µM. 1,900 compounds, 29% hits
MMP-2 inh – MMP-2 (human) inhibition counter-screen. shares compounds with Rpn11 inh. recombinant MMP-2, FRET peptide cleavage fluorescence. inhibition, % at 20 µM. 1,900 compounds, 4% hits;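 also: human MMP-2 activated beforehand with APMA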
Thrombin inh – thrombin (bovine) inhibition counter-screen. shares compounds with Rpn11 inh. bovine thrombin cleavage of Ub4-pepOG, fluorescence polarization. inhibition, % at 20 µM. 1,900 compounds, 13% hits;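 active = mean inhibition at least 40% at 20 µM, or signal 3 deviations below plate average, so some actives read negative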
Target sequence (P00735 whole entry, looked up): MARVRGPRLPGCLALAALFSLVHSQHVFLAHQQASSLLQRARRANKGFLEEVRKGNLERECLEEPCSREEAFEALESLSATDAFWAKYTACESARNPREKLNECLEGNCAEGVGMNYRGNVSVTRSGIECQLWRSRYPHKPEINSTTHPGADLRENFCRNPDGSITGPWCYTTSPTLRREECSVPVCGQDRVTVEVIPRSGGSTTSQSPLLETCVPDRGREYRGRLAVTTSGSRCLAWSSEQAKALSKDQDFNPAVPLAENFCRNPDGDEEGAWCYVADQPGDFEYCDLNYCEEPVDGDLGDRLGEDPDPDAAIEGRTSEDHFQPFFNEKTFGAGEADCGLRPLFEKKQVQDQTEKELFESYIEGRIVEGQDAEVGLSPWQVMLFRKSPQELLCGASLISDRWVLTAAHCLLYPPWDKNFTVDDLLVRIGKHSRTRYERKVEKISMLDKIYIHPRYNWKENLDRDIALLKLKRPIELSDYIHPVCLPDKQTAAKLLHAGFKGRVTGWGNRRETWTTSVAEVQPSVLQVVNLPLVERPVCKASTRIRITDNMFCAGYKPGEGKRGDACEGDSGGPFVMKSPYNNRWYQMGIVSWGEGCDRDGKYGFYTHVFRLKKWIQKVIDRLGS
Hits are given with their value. A selection: hits, their analogues and other compounds. The true share with any hit is near 2.3%. Rule as the data show it, unless noted: active = inhibition above about 40%; inactive = the rest.

`CC1C(=O)OC2C1CCC1(C)C3(C)C(=O)C=CC213` (stereo not drawn) gave Myeloid diff 2 inactive, HNF4A DNA FP inactive, CSN deneddyl inh inactive and Rpn11 inh inactive.
`O=C(CCOc1ccccc1)NCC(c1ccco1)N1CCCCC1` (stereo not drawn) gave Myeloid diff 2 inactive, TPT1 inhibitor inactive, HNF4A DNA FP 51, CSN deneddyl inh inactive, Rpn11 inh 83, Rpn11 inh conf inactive, MMP-2 inh inactive and Thrombin inh inactive.
Screening NNC(=O)COc1ccc(F)cc1 returned Myeloid diff 2 inactive, TPT1 inhibitor inactive, HNF4A DNA FP 32, CSN deneddyl inh inactive, Rpn11 inh 46, Rpn11 inh conf inactive, MMP-2 inh inactive and Thrombin inh inactive.
Screening CCc1c(O)nc(SCC(=O)Nc2ccc(C)cc2)n(C2CCCCC2)c1=O returned Myeloid diff 2 inactive, TPT1 inhibitor inactive, HNF4A DNA FP inactive, CSN deneddyl inh inactive, Rpn11 inh 85, Rpn11 inh conf 42, MMP-2 inh inactive and Thrombin inh inactive.
Screening COc1cc([N+](=O)[O-])cc(/C=N/NC(=O)c2ccc(NC(=O)c3ccc(C)cc3)cc2)c1O returned HNF4A DNA FP inactive, CSN deneddyl inh inactive, Rpn11 inh 42, Rpn11 inh conf inactive, MMP-2 inh inactive and Thrombin inh inactive.
`COc1cccc(/C=N/NC(=O)c2cc3cc([N+](=O)[O-])ccc3s2)c1O` gave Myeloid diff 2 inconclusive, TPT1 inhibitor inactive, HNF4A DNA FP inactive, CSN deneddyl inh inactive, Rpn11 inh 62, Rpn11 inh conf inactive, MMP-2 inh inactive and Thrombin inh inactive.
For COc1ccccc1C(=O)NCC(=O)OCCCOC(=O)CNC(=O)c1ccccc1OC the results were Myeloid diff 2 inactive, TPT1 inhibitor inactive, HNF4A DNA FP inactive, CSN deneddyl inh inactive and Rpn11 inh inactive.
For O=C(NCCCN1CCOCC1)c1cc2c(=O)[nH]c3ccccc3c2s1 the results were Myeloid diff 2 inactive, TPT1 inhibitor inactive, HNF4A DNA FP inactive, CSN deneddyl inh inactive, Rpn11 inh 58, Rpn11 inh conf inactive, MMP-2 inh inactive and Thrombin inh inactive.
For Cc1ccc(N(C)C(=O)C2CCN(S(=O)(=O)c3ccc4c(c3)oc(=O)n4C)CC2)cc1 the results were Myeloid diff 2 inactive, TPT1 inhibitor inactive, HNF4A DNA FP inactive, CSN deneddyl inh inactive and Rpn11 inh inactive.
`O=C(Nc1nc(-c2cccs2)cs1)c1ccc(S(=O)(=O)N2CCCCC2)cc1` gave Myeloid diff 2 inactive, TPT1 inhibitor inactive, HNF4A DNA FP inactive, CSN deneddyl inh inactive and Rpn11 inh inactive.
For COc1ccc(-c2nc3n(c(=O)c2C#N)CCCS3)cc1 the results were Myeloid diff 2 inactive, TPT1 inhibitor inactive, HNF4A DNA FP inactive, CSN deneddyl inh inactive and Rpn11 inh inactive.
O=C(NNc1ncnc2ccccc12)c1cccc(Cl)c1 was read as Myeloid diff 2 inactive, TPT1 inhibitor inactive, HNF4A DNA FP inactive, CSN deneddyl inh inactive, Rpn11 inh 74, Rpn11 inh conf 77, MMP-2 inh inactive and Thrombin inh inactive.
For Cc1cccc(CNC(=O)c2ccccc2N)c1 the results were Myeloid diff 2 inactive, TPT1 inhibitor inactive, HNF4A DNA FP inactive, CSN deneddyl inh inactive, Rpn11 inh 198, Rpn11 inh conf inactive, MMP-2 inh inactive and Thrombin inh inactive.
COCC(C)OC(=O)C(C#N)c1nc2ccccc2nc1N1CCN(Cc2ccccc2)CC1 (stereo not drawn) was read as Myeloid diff 2 inactive, TPT1 inhibitor inactive, HNF4A DNA FP inactive, CSN deneddyl inh inactive and Rpn11 inh inactive.
`Cc1ccsc1/C=C/c1ccc2ccccc2n1` gave Myeloid diff 2 inactive, TPT1 inhibitor inactive, HNF4A DNA FP inactive, CSN deneddyl inh inactive, Rpn11 inh 48, Rpn11 inh conf 53, MMP-2 inh inactive and Thrombin inh inactive.
`CCOc1ccc(NC(=O)C2CC(=O)N(c3ccccc3F)C2)cc1` (stereo not drawn) gave Myeloid diff 2 inactive, TPT1 inhibitor inactive, HNF4A DNA FP inactive, CSN deneddyl inh inactive and Rpn11 inh inactive.
For N#CNC(=Nc1cccc(F)c1)SCc1ccccc1 the results were Myeloid diff 2 inactive, TPT1 inhibitor inactive, HNF4A DNA FP inactive, CSN deneddyl inh inactive, Rpn11 inh 47, Rpn11 inh conf inactive, MMP-2 inh inactive and Thrombin inh inactive.
`CC(C)c1cc(Cn2c3ccccc3c(=O)n2C(C)Cn2cc(-c3ccccc3)nn2)on1` (stereo not drawn) gave Myeloid diff 2 inactive, HNF4A DNA FP inactive and CSN deneddyl inh inactive.
For CCn1cc(CN2CCC(n3nccc3NC(=O)C3CCCC3)CC2)cn1 the results were Myeloid diff 2 inactive, TPT1 inhibitor inactive, HNF4A DNA FP inactive, CSN deneddyl inh inactive and Rpn11 inh inactive.
Screening Cc1ccc(CSCC(=O)N/N=C/c2ccc(OCC(=O)Nc3ccc(C)cc3)cc2)cc1 returned Myeloid diff 2 inactive, TPT1 inhibitor inactive, HNF4A DNA FP inactive, CSN deneddyl inh inactive, Rpn11 inh 102, Rpn11 inh conf 80, MMP-2 inh inactive and Thrombin inh inactive.
Cc1ccc2[nH]c(O)c(N=Nc3nc4ccccc4s3)c2c1 was read as Myeloid diff 2 inactive, TPT1 inhibitor inactive, HNF4A DNA FP inactive, CSN deneddyl inh inactive and Rpn11 inh inactive.
Screening O=C(/C=C/c1ccco1)Nc1ccc(-c2nc3ccccc3[nH]2)cc1 returned Myeloid diff 2 inactive, TPT1 inhibitor inactive, HNF4A DNA FP 66, CSN deneddyl inh inactive, Rpn11 inh 56, Rpn11 inh conf inactive, MMP-2 inh inactive and Thrombin inh inactive.
Cc1ccc(S(=O)(=O)Nc2ccc3c(c2)OCCO3)cc1 was read as Myeloid diff 2 inactive, TPT1 inhibitor inactive, HNF4A DNA FP inactive, CSN deneddyl inh inactive and Rpn11 inh inactive.
`COC(=O)c1ccc(C)c(NC(=O)CSc2sc3c(O)cc(=O)[nH]c3c2C#N)c1` gave Myeloid diff 2 inactive, TPT1 inhibitor inactive, HNF4A DNA FP inactive, CSN deneddyl inh inactive, Rpn11 inh 44, Rpn11 inh conf inactive, MMP-2 inh inactive and Thrombin inh inactive.
Screening Cc1cccc(C(O)C(O)c2cccc(C)n2)n1 (stereo not drawn) returned Myeloid diff 2 inactive, HNF4A DNA FP inactive, CSN deneddyl inh inactive, Rpn11 inh 99, Rpn11 inh conf inactive, MMP-2 inh inactive and Thrombin inh inactive.
Screening Cc1nc(C)c(-c2csc(NCc3ccco3)n2)s1 returned Myeloid diff 2 inactive, TPT1 inhibitor inactive, HNF4A DNA FP inactive, CSN deneddyl inh inactive and Rpn11 inh inactive.
